Columns and labels:
L1210 [1] = experiment: Antitumor activity in the mice with intraperitoneal implanted L1210 lymphoid leukemia at the dose of 34.8 and 56.1 mg/kg/day x 5 was determined as mean survival of treated group compared to untreated; 9.5/9; format: functional, Mus musculus
Method in brief: (§1)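 C3D2F1/J female mice (C3H/HeJ female × DBA/2J male), groups of six to eight, average weight 25 g. Inoculated ip with 1 × 10^6 L1210 ascites cells taken from DBA/2Ha donor mice bearing 3-5 day old tumors. Compounds were dissolved in 0.154 N NaOH, neutralized with 0.154 N HCl (final 0.9% NaCl), and given ip daily for 5 days from 24 h post-implant. Median survival T/C; ILS = (T/C − 1) × 100; 30-day survivors counted.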

L1210 [2] = experiment: Antitumor activity in mice with intraperitoneal implanted L1210 lymphoid leukemia at the dose 9.2 and 14.9 mg/kg/day x 5 was determined as weight change (g/mouse) on 8th day; format: functional
Method in brief: (§2)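 C3D2F1/J female mice (C3H/HeJ × DBA/2J), groups of six to eight, average 25 g, inoculated ip with 1 × 10^6 L1210 ascites cells taken from DBA/2Ha donor mice carrying 3-5 day tumors. Compound dissolved in 0.154 N NaOH, then neutralized with 0.154 N HCl to give 0.9% NaCl. Given ip daily for 5 consecutive days starting 24 h after implantation. Body weight change per mouse recorded on day 8.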

L1210 [3] = experiment: Antitumor activity in the mice with intraperitoneal implanted L1210 lymphoid leukemia at the dose of 9.2 and 14.9 mg/kg/day x 5 was determined as mean survival of treated group compared to untreated; 9.5/9; format: functional, Mus musculus
L1210 [4] = experiment: Antitumor activity in mice with intraperitoneal implanted L1210 lymphoid leukemia at the dose 34.8 and 56.1 mg/kg/day x 5 was determined as weight change (g/mouse) on 8th day; format: functional; method in brief: as §2
L1210 [5] = experiment: Antitumor activity in the mice with intraperitoneal implanted L1210 lymphoid leukemia at the dose 34.8 and 56.1 mg/kg/day x 5 was determined and number of animals survived on 30 th day were reported; 0/8; format: functional, Mus musculus
Method in brief: (§3)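 Female C3D2F1/J mice (C3H/HeJ × DBA/2J), groups of six to eight, average weight 25 g. Each mouse got 1 × 10^6 L1210 ascites cells ip, taken from DBA/2Ha donor mice bearing 3-5 day tumors. Compound was dissolved in 0.154 N NaOH and neutralized with 0.154 N HCl (final 0.9% NaCl). Dosed ip daily ×5, starting 24 h after implant. Recorded body weight change on day 8, survival range, median survival and 30-day survivors. ILS = (T/C − 1) × 100.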

L1210 [6] = experiment: Antitumor activity in the mice with intraperitoneal implanted L1210 lymphoid leukemia at the dose 34.8 and 56.1 mg/kg/day x 5 was determined as Survival time in days; Range is 8-9 days; format: functional, Mus musculus; method in brief: as §3
L1210 [7] = experiment: Antitumor activity in the mice with intraperitoneal implanted L1210 lymphoid leukemia at the dose 9.2 and 14.9 mg/kg/day x 5 was determined as percentage increase in the life span as compared with control tumor bearers; format: functional, Mus musculus; method in brief: as §1
L1210 [8] = experiment: Antitumor activity in the mice with intraperitoneal implanted L1210 lymphoid leukemia at the dose 9.2 and 14.9 mg/kg/day x 5 was determined as Survival time in days; Range is 8-10 days; format: functional, Mus musculus; method in brief: as §1
L1210 [9] = experiment: Antitumor activity in the mice with intraperitoneal implanted L1210 lymphoid leukemia at the dose 34.8 and 56.1 mg/kg/day x 5 was determined as percentage increase in the life span as compared with control tumor bearers; format: functional, Mus musculus; method in brief: as §3
L1210 [10] = experiment: Antitumor activity in the mice with intraperitoneal implanted L1210 lymphoid leukemia at the dose 9.2 and 14.9 mg/kg/day x 5 was determined and number of animals survived on 30 th day were reported; 0/6; format: functional, Mus musculus; method in brief: as §1

C[C@@H]1C[C@H]2[C@@H]3CCC4=CC(=O)C=C[C@]4(C)[C@@]3(F)[C@@H](O)C[C@]2(C)[C@@]1(O)C(=O)CO.Nc1ccn([C@@H]2O[C@H](CO)[C@@H](O)[C@@H]2O)c(=O)n1
T/C (L1210 [1]): 8.5
Weight change (L1210 [2]): -4.23 g mouse-1
T/C (L1210 [3]): 9.5
Weight change (L1210 [4]): -2.72 g mouse-1
Survivors (L1210 [5]): 0
Survival time (L1210 [6]): 8 days
ILS (L1210 [7]): -14%
Survival time (L1210 [8]): 8 days
ILS (L1210 [9]): -6%
Survivors (L1210 [10]): 0

Reference: ChEMBL document CHEMBL1121364, “Nucleoside conjugates as potential antitumor agents. 3. Synthesis and antitumor activity of 1-(beta-D-arabinofuranosyl)cytosine conjugates of corticosteroids” (1980)
